In the library only some 2.8% were active in any assay of this set; here they are far more common.
EP2 modulator: EP2 receptor modulators, cAMP readout, primary screen, cell-based, HTRF cAMP, PGE2 stimulation. induction, % at 25 µM. EP2-expressing cells, cAMP HTRF FRET, PGE2 co-stimulation. 0.83% of 260,000 active. AID 940, 2007. Prostaglandin E2 receptor EP2 subtype (Homo sapiens), P43116;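 active = compounds whose cAMP rise, as percent of the full-agonist control response, exceeds 60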;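 note: rat C6 glioma line stably carrying human EP2 under a CMV promoter; the protocol text gives 20 µM as final concentration; 100% = response of wells given 1 µM PGE2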
Target sequence (P43116 whole entry, looked up): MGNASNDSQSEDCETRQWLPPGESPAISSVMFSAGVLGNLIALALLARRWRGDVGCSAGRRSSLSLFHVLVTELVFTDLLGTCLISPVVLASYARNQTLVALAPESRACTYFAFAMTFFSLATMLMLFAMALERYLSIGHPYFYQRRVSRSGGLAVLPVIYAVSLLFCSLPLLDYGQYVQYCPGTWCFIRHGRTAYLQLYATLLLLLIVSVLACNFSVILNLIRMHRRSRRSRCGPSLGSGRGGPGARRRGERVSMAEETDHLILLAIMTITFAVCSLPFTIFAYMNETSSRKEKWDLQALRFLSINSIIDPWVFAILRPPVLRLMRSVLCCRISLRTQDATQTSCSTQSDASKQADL
NPY-Y2 antag: NPY-Y2 receptor antagonists, primary screen, cell-based; NPY-Y2 expressing cells, antagonist mode; inhibition, % at 2.7 µM; 0.99% of 140,000 active; in the data active = inhibition above about 17%;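 note: 0% = vehicle with agonist challenge and 100% = reference antagonist with challenge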
NPY1 pot ag: NPY-Y1 receptor potentiators or agonists, primary screen, cell-based; NPY-Y1 expressing cells, potentiator/agonist activation; activation, % at 3.6 µM; 0.37% of 220,000 active; Neuropeptide Y receptor type 1 (Homo sapiens), P25929; in the data active = activation above about 33%, passing the limit was not always enough;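 note: cells stimulated with NPY at EC10 then isoproterenol at EC100; 0% = low agonist plus stimulus and 100% = saturating agonist plus stimulus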
EP2 antag: human EP2 receptor antagonists, primary screen, TR-FRET cAMP, C6 glioma cells. Prostaglandin E2 receptor EP2 subtype (Homo sapiens), P43116. C6 glioma cells expressing human EP2; cells stimulated with saturating PGE2. 0.52% of 260,000 active. inhibition, % at 25 µM;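 active = percent inhibition above 40 after rounding to a whole number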;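 note: rat C6 glioma host cells with rolipram phosphodiesterase inhibitor present; the protocol text gives 20 µM as final concentration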
NPY-Y2 PAM-ag: NPY-Y2 potentiators or agonists, primary screen, cell-based; Neuropeptide Y receptor type 2 (Homo sapiens), P49146; cells expressing NPY-Y2, potentiator/agonist read-out; activation, % at 3.6 µM; 0.45% of 220,000 active; AID 1359, 2008; in the data active = activation above about 27%;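 note: cells stimulated with NPY near EC25 plus isoproterenol at EC100; 0% = vehicle plus submaximal agonist and 100% = vehicle plus saturating agonist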
NPY Y1 blocker: NPY-Y1 receptor antagonists, primary screen, cell-based | Neuropeptide Y receptor type 1 (Homo sapiens), P25929 | HEK293-CNG Y1 cells, membrane potential fluorescence; NPY at EC95, then isoproterenol | inhibition, % at 3.6 µM | 1% of 200,000 active;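 active = inhibition above the campaign mean inhibition of all tested compounds plus 3 SD, cut at about 20% in these data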;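 note: 0% = DMSO wells given NPY plus isoproterenol and 100% = isoproterenol alone without NPY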
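System: HEK293 cells with Y1 receptor plus CNG channel / Probe or stimulus: NPY 25 nM then isoproterenol 1 µM plus Ro 20-1724 25 µM / Compound: one concentration, 3.6 µM, in 0.4% DMSO / Schedule: compound incubation 1 h at room temperature, readout 45 min post-stimulation / Measured by: membrane potential fluorescence / Read-out: % inhibition of NPY effect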
The depositor's hits bear a star; x = no result shown; ! = repeats disagree.

SMILES	EP2 modulator	NPY-Y2 antag	NPY1 pot ag	EP2 antag	NPY-Y2 PAM-ag	NPY Y1 blocker
CCCCCCCCn1cnc2c(N)c(C)c(C)cc21	62*	2	3	3	12	12
Cn1c(=O)c2c(-c3ccc(F)cc3)c(C#N)c(N)nc2n(C)c1=O	-19	x	x	4	x	x
C=CCNC(=O)CSc1nnc(-c2ccc(S(=O)(=O)N3CCC(C)CC3)cc2)o1	-30	x	x	9	x	x
Cc1ccc(NC(=O)NCc2ccc3c(c2)OCO3)cc1C	-15	x	-18	3	-17	0
Clc1ccc2c(c1)N(CCCN1CCCC13CCCCC3)c1ccccc1S2	-5	x	x	53*	x	x
CN(C)C/C=C(/c1ccc(Br)cc1)c1cccnc1	1	x	x	43*!	x	x
Cc1ccc(C)c2[nH]c(=O)c(CN(Cc3ccco3)Cc3nnnn3C3CCCCC3)cc12	72*	x	x	7	x	x
CCCn1c(SCc2nc(-c3cccs3)no2)nnc1-c1ccncc1	3	4	-14	12	-3	-3
Clc1ccccc1-c1ncnc2ccc(Br)cc12	64*!	x	-3	17	-9	12
CN(C)c1ncc(C(=O)N2CCc3onc(-c4ccccc4F)c3C2)cn1	-43	x	x	6	x	x
O=C(Cc1ccccc1)Nc1cccc(N2C(=O)C=CC2=O)c1	-69	0	3	133*	-11	-2
CCOc1ccc2noc3c2c1C(=O)c1ccccc1-3	-38	3	5	17	5	3
CC(CCc1nc2ccccc2s1)(c1ccc(O)cc1)c1ccc(O)cc1	-33	x	x	100*	x	x
Cc1cccc(NC(=O)NNC(=O)c2cc(-c3ccccc3Cl)nc3ccccc23)c1	-6	7	-9	19	-7	0
Cc1ccccc1-c1nnc(NC(=O)c2ccco2)s1	-49	x	x	12	x	x
CC1(C)CC(Nc2ccc(Nc3ccccc3)cc2)CC(C)(C)N1	-57	x	15	60*!	15	x
C[N+](C)(C)CCN[N@+]1(C)CCCc2ccccc21	19	x	x	40*	x	x
Cc1cccc2cc(CN(Cc3ccc4c(c3)OCO4)Cc3nnnn3C3CCCCC3)c(=O)[nH]c12	68*	x	x	14	x	x
CCOc1ccc(C(=O)N2CCC(c3ncncc3-c3ccncc3)CC2)o1	17	x	x	x	x	x
FC(F)(F)c1ccc(N=Cc2sc(N3CCOCC3)nc2-c2ccccc2)cc1	34	0	-3	46*	1	1
COC(=O)c1c(C)nc2c(c(SC)nn2-c2ccccc2)c1N	63*	4	5	12	-5	2
CCOc1ccc2[nH]c(=O)c(C(c3nnnn3C3CCCC3)N3CCN(CC)CC3)cc2c1 (centres undefined)	12	x	x	7	x	x
CCC(c1nnnn1Cc1ccc(F)cc1)N1CCN(C2CCCCC2)CC1 (centres undefined)	-7	37*	-14	24	-15	39*
CC(C)OC(=O)c1c(-c2ccc(C(C)C)cc2)csc1NC(=O)C1CCCO1 (centres undefined)	63*	5	-24	13	-12	3
CCc1ccccc1NC(=S)N(Cc1ccco1)Cc1cc2cc(C)ccc2[nH]c1=O	87*	x	x	9	x	x
SMILES	EP2 modulator	NPY-Y2 antag	NPY1 pot ag	EP2 antag	NPY-Y2 PAM-ag	NPY Y1 blocker
Cc1ncc(-c2ccncc2)c(C2CCN(C(=O)CCn3nnc4ccccc43)CC2)n1	-20	x	x	x	x	x
CCc1ccc2[nH]c(=O)c(CN(Cc3cccs3)C(c3nnnn3C3CCCC3)C(C)C)cc2c1 (centres undefined)	63*	x	x	10	x	x
CCOC(=O)c1cc2occc2n1Cc1ccc(F)cc1	85*!	7	9	13	6	9
O=C(COc1ccc(S(=O)(=O)N2CCCC2)cc1)Nc1c(F)cccc1F	-27	x	x	15	x	x
COc1cc(/C=C/c2nc3ccc([N+](=O)[O-])cc3s2)ccc1OCC(=O)O	85*	x	-3	11	-11	x
C=C(C)Cn1c(NCc2ccc(OC)cc2)nc2c1c(=O)[nH]c(=O)n2C	-4	x	x	13	x	x
COC(=O)c1c(NC(=O)CN2CCOCC2)sc2c1CCC(C)C2 (centres undefined)	61*	1	-21	5	-1	1
OC1(C(O)(c2ccc(-c3ccccc3)cc2)c2ccc(-c3ccccc3)cc2)CCCCC1	25	x	x	43*	x	x
N#C/C(=C\c1ccc(F)cc1)c1nc(-c2ccco2)cs1	61*	11	-11	9	8	7
CCc1ccccc1NC(=S)N(Cc1cc2cccc(C)c2[nH]c1=O)CC1CCCO1 (centres undefined)	-1	x	x	7	x	x
Nc1ncnc2c1nc(-c1ccccc1)n2[C@H]1O[C@@H](CO)[C@H](O)[C@H]1O	17	x	x	16	x	x
CCOC(=O)[C@@H]1C(c2c(OC)cc(OC)cc2OC)=NO[C@@H]1C(=O)OCC	14	0	69*	3	33*	-7
CC1N(C)c2cc(NC(=O)c3ccco3)ccc2C1(C)C (centres undefined)	6	13	-26	9	-15	8
CC1CCCCC1NC(=O)COC(=O)c1ccccc1NC(=O)c1ccco1 (centres undefined)	3	19*	-32	15	-8	30*
COC(=O)c1cc(NC(=O)CC2SC(=Nc3ccccc3)N(CCc3c[nH]c4ccccc34)C2=O)cc(C(=O)OC)c1 (centres undefined)	-10	-4	47*	11	35*	-8
CC(C)Oc1cccc(C(=O)C2CCCN(Cc3cnn(C(C)C)c3)C2)c1 (centres undefined)	-18	x	1	7	-10	4
Cc1ccc(C(=O)Nn2cnnc2)cc1[N+](=O)[O-]	x	18*	8	9	-15	-1
CC(=O)c1ccc(N=Nc2ccc(C)cc2)cc1	-23	x	2	2	-6	-3
CCCN1CCN(Cc2nc3ccccc3c(=O)[nH]2)CC1	-26	x	x	1	x	x
O=S(=O)(Nc1cc(Cl)ccc1Cl)c1ccc2c(c1)OCCO2	-18	x	x	4	x	x
CC(=O)c1ccc(NC(=O)CSc2nnc(-c3cccs3)n2C)cc1	-8	x	x	5	x	x
CCCn1nnc(NC(=O)C(c2ccccc2)c2ccccc2)n1	-11	4	12	7	2	12
O=C1c2cccc(O)c2C(=O)c2c(O[C@@H]3O[C@H](CO)[C@@H](O)[C@H](O)[C@H]3O)cccc21	-17	x	x	52*	x	x

Source: PubChem (several laboratories)
